From ChEMBL document CHEMBL2157952, “Chemotherapy of leishmaniasis. Part IX: synthesis and bioevaluation of aryl substituted ketene dithioacetals as antileishmanial agents” (Bioorg Med Chem Lett, 2012)
Active and inactive are the calls of the source. No cut-off for these calls is given here.

Experiments:
[1] = Cytotoxicity against human KB cells assessed as cell viability after 72 hrs by MTT assay; assay type: cell-based
Outline: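 Exponentially growing KB cells at 1 × 10⁵/well exposed 72 h at 37 °C in humidified CO₂/air to seven-point threefold dilutions from 400 µM; DMSO vehicle wells as control. MTT (5 mg/ml) added 2 h at 37 °C, supernatant removed, DMSO added, absorbance at 544 nm. CC50 is the concentration giving 50% viability reduction versus medium-only cells.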

[2] = test system: Leishmania donovani; experiment: Antileishmanial activity against Leishmania donovani amastigotes infected in mouse J774A.1 cells after 72 hrs by luciferase reporter gene based luminometric analysis; assay type: functional, organism-based; conditions: J774.A1, 72 h
Outline: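 J-774A.1 macrophages seeded at 4 × 10⁴/well in RPMI-1640 + 10% FCS, 37 °C, CO₂. After 24 h, infected with stationary-phase luciferase-expressing promastigotes (4 × 10⁵/well). Medium replaced with compound, seven-point twofold dilutions from 40 µM, for 72 h. Steady Glo added, luminescence read as RLU. IC50 by nonlinear regression with four-parameter Hill fit.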

[3] = Selectivity index, ratio of CC50 for human KB cells to IC50 for Leishmania donovani amastigotes infected in mouse J774A.1 cells; assay type: functional
Outline: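 SI = CC50 (KB cells, MTT, 72 h) divided by IC50 against intracellular amastigotes in J-774A.1 macrophages (luciferase read-out, 72 h).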

[4] = test system: Leishmania donovani; experiment: Antileishmanial activity against Leishmania donovani MHOM/IN/80/Dd8 amastigotes infected in golden hamster assessed as inhibition of parasite multiplication at 50 mg/kg, ip for 5 days measured on day 7 by Giemsa staining; assay type: functional; conditions: for inhibition in vivo at 50 mg/kg: MHOM/IN/80/Dd8, ip, route intraperitoneal
Outline: (§1)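 Golden hamsters (inbred, either sex, 40–45 g) infected intracardially with 1 × 10⁷ amastigotes each; infection establishes in 15–20 days. Animals randomized by biopsy parasite burden, 5–6 per sample. Dosing began 2 days after biopsy, five consecutive days. Post-treatment biopsy on day 7 after last dose, amastigotes counted by Giemsa staining. PI = 100 − [ANAT × 100/(INAT × TIUC)] versus untreated controls.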

[5] = test system: Leishmania donovani; experiment: Antileishmanial activity against Leishmania donovani MHOM/IN/80/Dd8 amastigotes infected in golden hamster assessed as inhibition of parasite multiplication at 30 mg/kg, po for 5 days measured on day 7 by Giemsa staining; assay type: functional; outline: as §1

Row | Compound | IC50 [2] [µM] | CC50 at 72 h [1] [µM] | Ratio CC50/IC50 [3] | inhibition in vivo at 50 mg/kg [4] [%] | inhibition [4] | inhibition in vivo at 30 mg/kg [5] [%]
1 | CSC(=CC(=O)/C=C/c1cccc([N+](=O)[O-])c1)SC | 5.12 | 9.83 | 1.92 | 82.8 |  | 
2 | CSC(=CC(=O)/C=C/c1ccc([N+](=O)[O-])cc1)SC | > 40 |  |  |  | inactive | 
3 | CCCCCCCCCCCCCCCCOP(=O)([O-])OCC[N+](C)(C)C [MILTEFOSINE] | 12.5 | 3.23 | 0.26 |  |  | 95.3
4 | CSC(=CC(=O)/C=C/c1ccc(-n2cnnc2)cc1)SC | > 20 |  |  |  | inactive | 

Further lines, with some results ahead:

Row | IC50 [2] [µM] | Compound | CC50 at 72 h [1] [µM] | Ratio CC50/IC50 [3] | inhibition in vivo at 50 mg/kg [4] [%] | inhibition [4] | inhibition in vivo at 30 mg/kg [5] [%]
5 | > 40 | CSC(=CC(=O)/C=C/c1ccc(F)cc1)SC |  |  |  | inactive | 
6 | > 20 | CSC(=CC(=O)/C=C/c1ccc(Cl)cc1)SC |  |  |  | inactive | 
7 | 3.56 | COc1cc(/C=C/C(=O)C=C(SC)SC)ccc1OCc1ccccc1 | 204 | 57.26 | 78 |  | 
8 | > 40 | CSC(=CC(=O)/C=C/c1ccccc1Cl)SC |  |  |  | inactive | 
9 | > 40 | CSC(=CC(=O)/C=C/c1ccc(-n2ccnc2)cc1)SC |  |  |  | inactive | 
